# Reference: ChEMBL document CHEMBL1143797, “Synthesis, characterization and in vitro biological studies of novel cyano derivatives of N-alkyl and N-aryl piperazine” (2007)
# Calls of active or inactive are those of the source. The calls are words filed in the database; no cut-off is given here.
# Experiments:
# [1] = test system: Pseudomonas aeruginosa; assay: Antibacterial activity against Pseudomonas aeruginosa MTCCB 741 at 30 ug/disc after 48 hrs by disc diffusion method; format: functional; conditions: for zone of inhibition at 30 µg/disc: read-out: IZ
# In short: (§1)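 Compound-impregnated discs were placed on agar plates pre-inoculated with the bacterial strain and incubated at 37 °C. Zones of inhibition around the discs were read at 48 h. Gentamicin served as the standard control, alongside a solvent-only (DMSO) disc.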
# [2] = test system: Aspergillus flavus; assay: Antifungal activity against Aspergillus flavus ITCC 5192 by micro-broth dilution method; format: functional
# [3] = test system: Aspergillus fumigatus; assay: Antifungal activity against Aspergillus fumigatus ITCC 4517 by micro-broth dilution method; format: functional
# [4] = test system: Aspergillus fumigatus; assay: Antifungal activity against Aspergillus fumigatus ITCC 4517 by disc diffusion method; format: functional
# In short: (§2)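 Agar plates inoculated with Aspergillus spores; sterile 5.0 mm filter-paper discs loaded with test compound over a range of 750–1.46 (unit as printed unclear) and placed on the surface. Incubated at 37 °C; zones read at 24, 48 and 96 h. MIC was taken as the lowest concentration giving an inhibition zone of at least 6.0 mm diameter.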
# [5] = test system: Aspergillus niger; assay: Antifungal activity against Aspergillus niger ITCC 5405 by disc diffusion method; format: functional; in short: as §2
# [6] = test system: Staphylococcus aureus; assay: Antibacterial activity against Staphylococcus aureus MTCCB 737 at 30 ug/disc after 48 hrs by disc diffusion method; format: functional; conditions: for zone of inhibition at 30 µg/disc: read-out: IZ; in short: as §1
# [7] = test system: Staphylococcus epidermidis; assay: Antibacterial activity against Staphylococcus epidermidis MTCCB 1824 after 18-20 hrs by broth dilution method; format: functional
# In short: (§3)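 MIC was found by microbroth dilution in Mueller-Hinton broth with serial two-fold compound dilutions. The inoculum came from a 4–6 h broth culture adjusted to 0.5 McFarland, then diluted in broth to a final 3 × 10⁶ cfu/ml.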
# [8] = test system: Pseudomonas aeruginosa; assay: Antibacterial activity against Pseudomonas aeruginosa MTCCB 741 after 18-20 hrs by broth dilution method; format: functional; in short: as §3
# [9] = test system: Escherichia coli; assay: Antibacterial activity against Escherichia coli MTCCB 1652 after 18-20 hrs by broth dilution method; format: functional; in short: as §3
# [10] = test system: Staphylococcus aureus; assay: Antibacterial activity against Staphylococcus aureus MTCCB 737 after 18-20 hrs by broth dilution method; format: functional; in short: as §3
# [11] = test system: Staphylococcus epidermidis; assay: Antibacterial activity against Staphylococcus epidermidis MTCCB 1824 at 30 ug/disc after 48 hrs by disc diffusion method; format: functional; conditions: for zone of inhibition at 30 µg/disc: read-out: IZ; in short: as §1
# [12] = test system: Aspergillus niger; assay: Antifungal activity against Aspergillus niger ITCC 5405 by micro-broth dilution method; format: functional
# [13] = test system: Aspergillus flavus; assay: Antifungal activity against Aspergillus flavus ITCC 5192 by disc diffusion method; format: functional; in short: as §2
# [14] = test system: Aspergillus flavus; assay: Antifungal activity against Aspergillus flavus ITCC 5192 by percentage spore germination inhibition method; format: functional
# In short: (§4)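 Compound serially double-diluted in culture medium in 96-well plates, triplicate wells per concentration. Each well inoculated with spore suspension of about 100 ± 5 spores and incubated at 37 °C for 16 h. Germinated and non-germinated spores counted by inverted microscope. MIC90 is the lowest concentration giving >90% inhibition of spore germination.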
# [15] = test system: Aspergillus niger; assay: Antifungal activity against Aspergillus niger ITCC 5405 by percentage spore germination inhibition method; format: functional; in short: as §4
# [16] = test system: Escherichia coli; assay: Antibacterial activity against Escherichia coli MTCCB 1652 at 30 ug/disc after 48 hrs by disc diffusion method; format: functional; conditions: read-out: IZ; in short: as §1
# [17] = test system: Aspergillus fumigatus; assay: Antifungal activity against Aspergillus fumigatus ITCC 4517 by percentage spore germination inhibition method; format: functional; in short: as §4
# [18] = test system: HeLa; assay: Cytotoxicity against Hela cells at 30 ug after 48 hrs by MTT assay relative to gentamicin; format: functional, Homo sapiens
# In short: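 HeLa cells were grown in DMEM with 10% heat-inactivated FBS and penicillin-streptomycin at 37 °C, 5% CO₂, seeded at 8 × 10³ cells/well and allowed 16 h to adhere. They were exposed to compound in serum-free DMEM for 4 h, then kept 48 h in growth medium. MTT was added for 2 h, formazan was dissolved in isopropanol/0.06 M HCl/0.5% SDS, and A540 was read. Viability is % of untreated cells, with gentamicin as comparator.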
SMILES,zone of inhibition at 30 µg/disc [1],Activity [2],Activity [3],Activity [4],Activity [5],zone of inhibition at 30 µg/disc [6],MIC [7],MIC [8],MIC [9],MIC [10],zone of inhibition at 30 µg/disc [11],Activity [12],Activity [13],Activity [14],Activity [15],zone of inhibition at 30 µg/disc [16],also measured
N#CCCN1CCN(CCC#N)CC1,11 mm,inactive,inactive,inactive,inactive,11 mm,625 µg/mL,156 µg/mL,625 µg/mL,310 µg/mL,9 mm,inactive,inactive,inactive,inactive,10 mm,–
COc1ccccc1N1CCN(CCC#N)CC1,9 mm,–,–,–,inactive,12 mm,625 µg/mL,625 µg/mL,156 µg/mL,156 µg/mL,9 mm,inactive,–,–,inactive,11 mm,MIC [2]: 1000 µg/mL; MIC [3]: 500 µg/mL; MIC [17]: 500 µg/mL; MIC [14]: 500 µg/mL
CN1CCN(CCC#N)CC1,19 mm,inactive,inactive,inactive,inactive,10 mm,156 µg/mL,19.5 µg/mL,39.1 µg/mL,310 µg/mL,11 mm,inactive,inactive,inactive,inactive,18 mm,Activity [17]: inactive
N#CCN1CCN(Cc2ccccc2)CC1,13 mm,inactive,inactive,–,inactive,18 mm,310 µg/mL,156 µg/mL,625 µg/mL,19.5 µg/mL,10 mm,inactive,inactive,inactive,inactive,9 mm,–
N#CCCN1CCN(Cc2ccccc2)CC1,–,–,–,–,–,–,–,–,–,–,–,–,–,–,–,–,Activity [1]: inactive; Activity [6]: inactive; Activity [7]: inactive; Activity [8]: inactive; Activity [10]: inactive; Activity [11]: inactive
N#CCCN1CCN(CCO)CC1,15 mm,inactive,inactive,inactive,inactive,18 mm,310 µg/mL,39.1 µg/mL,39.1 µg/mL,19.5 µg/mL,11 mm,inactive,inactive,inactive,inactive,15 mm,Activity [18]: 60%; Activity [17]: inactive
N#CCCN1CCN(c2ccccc2)CC1,9 mm,–,–,–,–,13 mm,156 µg/mL,625 µg/mL,156 µg/mL,156 µg/mL,12 mm,–,–,–,–,12 mm,Activity [18]: 60%; MIC [2]: 500 µg/mL; MIC [3]: 250 µg/mL; MIC [17]: 250 µg/mL; MIC [12]: 500 µg/mL; MIC [14]: 250 µg/mL; MIC [15]: 250 µg/mL
